Several values for one entry are separate records, joined by “and”; a condition that tells them apart may be missing. Identical values can stand only once. *1 amine or outer side, *2 acyl side, *3 side chain or, on linkers, in order; H or OH if unused. Where a SMILES comes first, the peptide text is derived from it. Bridges are numbered along the chain shown (N, C = ends). Roman numbers before positions name the chains, in order. [ ]: non-standard residue; d: D form. Hexamethylenediamine = C(CCCN[*:2])CCN[*:1]; Dip = N[C@H](C(=O)O)C(c1ccccc1)c1ccccc1; Chg = N[C@H](C(=O)O)C1CCCCC1; NMeA = CN[C@@H](C)C(=O)O
Columns and labels:
Fibroblast = experiment: Multiplex assay against human fibroblast; type: toxicity, cell-based; conditions: number of replicates 2
How it was run: (§1)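 Phenotypes for tubulin, mitochondrial mass and membrane permeability are expressed as per cents of healthy-nucleus cells. Cells were stained live at seeding with Hoechst33342, BioTracker Green Microtubule Cytoskeleton Dye, MitoTracker Red and Annexin V Alexa Fluor 680, then imaged after compound addition on a CQ1 microscope at 37°C and 5% CO2. Machine-learning gating in CellPathfinder separated Hoechst high-intensity objects from normal cells, divided normal cells by nuclear state (healthy, pyknosed, fragmented) and divided pyknosed cells into mitotic or apoptotic.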

U2OS = experiment: Multiplex assay against U2OS; type: toxicity, cell-based; conditions: human, number of replicates 2; how it was run: as §1
[1] = 24 h, 1 µM, compound concentration 1 uM
[2] = 24 h, 10 µM, compound concentration 10 uM
[3] = 48 h, 1 µM, compound concentration 1 uM
[4] = 48 h, 10 µM, compound concentration 10 uM
[5] = 12 h, 1 µM, compound concentration 1 uM
[6] = 12 h, 10 µM, compound concentration 10 uM

Structure (SMILES): CN[C@@H](C)C(=O)N[C@H](C(=O)N1CCC[C@H]1C(=O)N[C@H](C(=O)NCCCCCCNC(=O)[C@@H](NC(=O)[C@@H]1CCCN1C(=O)[C@@H](NC(=O)[C@H](C)NC)C1CCCCC1)C(c1ccccc1)c1ccccc1)C(c1ccccc1)c1ccccc1)C1CCCCC1 (I: H-[NMeA][Chg]P[Dip] / II: H-[NMeA][Chg]P[Dip]; linker I:C-II:C via Hexamethylenediamine)
- Population Mitochondria Different-Phenotype (%) (Fibroblast; [1]): 4% and 2%
- Population Mitotic Cells (%) (Fibroblast; [1]): 56% and 55%
- Population Normal (%) (Fibroblast; [1]): 100% and 99%
- Population Pyknosed Nuclei (%) (Fibroblast; [1]): 21% and 22%
- Population Tubulin-Different-Phenotype (%) (Fibroblast; [1]): 24% and 16%
- Total Cell Count (Fibroblast; [1]): 203 and 176
- Population Apoptotic (%) (Fibroblast; [2]): 72% and 60%
- Population Fragmented Nuclei (%) (Fibroblast; [2]): 22% and 20%
- Population Healthy Nuclei (%) (Fibroblast; [2]): 48% and 60%
- Population Hoechst High Intensity Objects (%) (Fibroblast; [2]): 0%
- Population Membrane Permeable-Phenotype (%) (Fibroblast; [2]): 9% and 11%
- Population Mitochondria Different-Phenotype (%) (Fibroblast; [2]): 36% and 23%
- Population Mitotic Cells (%) (Fibroblast; [2]): 27% and 39%
- Population Normal (%) (Fibroblast; [2]): 100%
- Population Pyknosed Nuclei (%) (Fibroblast; [2]): 29% and 19%
- Population Tubulin-Different-Phenotype (%) (Fibroblast; [2]): 63% and 71%
- Total Cell Count (Fibroblast; [2]): 249 and 210
- Population Apoptotic (%) (Fibroblast; [3]): 52% and 53%
- Population Fragmented Nuclei (%) (Fibroblast; [3]): 16% and 12%
- Population Healthy Nuclei (%) (Fibroblast; [3]): 65% and 73%
- Population Hoechst High Intensity Objects (%) (Fibroblast; [3]): 0%
- Population Membrane Permeable-Phenotype (%) (Fibroblast; [3]): 3% and 5%
- Population Mitochondria Different-Phenotype (%) (Fibroblast; [3]): 3% and 2%
- Population Mitotic Cells (%) (Fibroblast; [3]): 47% and 46%
- Population Normal (%) (Fibroblast; [3]): 100%
- Population Pyknosed Nuclei (%) (Fibroblast; [3]): 17% and 14%
- Population Tubulin-Different-Phenotype (%) (Fibroblast; [3]): 23% and 13%
- Total Cell Count (Fibroblast; [3]): 206 and 194
- Population Apoptotic (%) (Fibroblast; [4]): 83% and 76%
- Population Fragmented Nuclei (%) (Fibroblast; [4]): 35% and 30%
- Population Healthy Nuclei (%) (Fibroblast; [4]): 57%
- Population Hoechst High Intensity Objects (%) (Fibroblast; [4]): 0%
- Population Membrane Permeable-Phenotype (%) (Fibroblast; [4]): 8% and 3%
- Population Mitochondria Different-Phenotype (%) (Fibroblast; [4]): 12% and 20%
- Population Mitotic Cells (%) (Fibroblast; [4]): 16% and 23%
- Population Normal (%) (Fibroblast; [4]): 100% and 99%
- Population Pyknosed Nuclei (%) (Fibroblast; [4]): 6% and 12%
- Population Tubulin-Different-Phenotype (%) (Fibroblast; [4]): 79% and 67%
- Total Cell Count (Fibroblast; [4]): 258 and 314
- Population Apoptotic (%) (U2OS; [5]): 75% and 38%
- Population Healthy Nuclei (%) (U2OS; [5]): 41% and 84%
- Population Hoechst High Intensity Objects (%) (U2OS; [5]): 0%
- Population Membrane Permeable-Phenotype (%) (U2OS; [5]): 0%
- Population Mitochondria Different-Phenotype (%) (U2OS; [5]): 0%
- Population Mitotic Cells (%) (U2OS; [5]): 25% and 61%
- Population Normal (%) (U2OS; [5]): 100%
- Population Pyknosed Nuclei (%) (U2OS; [5]): 7% and 12%
- Population Tubulin-Different-Phenotype (%) (U2OS; [5]): 36% and 78%
- Total Cell Count (U2OS; [5]): 53 and 104
- Population Apoptotic (%) (U2OS; [6]): 90% and 91%
- Population Healthy Nuclei (%) (U2OS; [6]): 62% and 56%
- Population Hoechst High Intensity Objects (%) (U2OS; [6]): 1% and 0%
- Population Membrane Permeable-Phenotype (%) (U2OS; [6]): 10% and 0%
- Population Mitochondria Different-Phenotype (%) (U2OS; [6]): 20% and 19%
- Population Mitotic Cells (%) (U2OS; [6]): 9% and 8%
- Population Normal (%) (U2OS; [6]): 98% and 100%
- Population Pyknosed Nuclei (%) (U2OS; [6]): 31% and 21%
- Population Tubulin-Different-Phenotype (%) (U2OS; [6]): 57% and 22%
- Population Apoptotic (%) (U2OS; [1]): 62% and 52%
- Population Healthy Nuclei (%) (U2OS; [1]): 47% and 89%
- Population Hoechst High Intensity Objects (%) (U2OS; [1]): 0%
- Population Membrane Permeable-Phenotype (%) (U2OS; [1]): 9% and 0%
- Population Mitochondria Different-Phenotype (%) (U2OS; [1]): 0%
- Population Mitotic Cells (%) (U2OS; [1]): 37% and 47%
- Population Normal (%) (U2OS; [1]): 100%
- Population Pyknosed Nuclei (%) (U2OS; [1]): 12% and 9%
- Total Cell Count (U2OS; [1]): 65 and 175
- Population Apoptotic (%) (U2OS; [2]): 77% and 80%
- Population Fragmented Nuclei (%) (U2OS; [2]): 9%
- Population Healthy Nuclei (%) (U2OS; [2]): 54% and 58%
- Population Hoechst High Intensity Objects (%) (U2OS; [2]): 0%
- Population Membrane Permeable-Phenotype (%) (U2OS; [2]): 11% and 8%
- Population Mitotic Cells (%) (U2OS; [2]): 22% and 19%
- Population Normal (%) (U2OS; [2]): 100% and 99%
- Population Pyknosed Nuclei (%) (U2OS; [2]): 35% and 32%
- Population Tubulin-Different-Phenotype (%) (U2OS; [2]): 23% and 47%
- Population Apoptotic (%) (U2OS; [3]): 78% and 74%
- Population Healthy Nuclei (%) (U2OS; [3]): 45% and 79%
- Population Hoechst High Intensity Objects (%) (U2OS; [3]): 0%
- Population Membrane Permeable-Phenotype (%) (U2OS; [3]): 9% and 2%
- Population Mitochondria Different-Phenotype (%) (U2OS; [3]): 4% and 0%
- Population Mitotic Cells (%) (U2OS; [3]): 21% and 25%
- Population Normal (%) (U2OS; [3]): 100%
- Population Pyknosed Nuclei (%) (U2OS; [3]): 20% and 12%
- Population Tubulin-Different-Phenotype (%) (U2OS; [3]): 33% and 81%
- Population Apoptotic (%) (U2OS; [4]): 94% and 76%
- Population Fragmented Nuclei (%) (U2OS; [4]): 7% and 14%
- Population Healthy Nuclei (%) (U2OS; [4]): 63% and 52%
- Population Hoechst High Intensity Objects (%) (U2OS; [4]): 0%
- Population Membrane Permeable-Phenotype (%) (U2OS; [4]): 9% and 10%
- Population Mitochondria Different-Phenotype (%) (U2OS; [4]): 7% and 8%
- Population Normal (%) (U2OS; [4]): 99% and 100%
- Population Pyknosed Nuclei (%) (U2OS; [4]): 28% and 33%
- Population Tubulin-Different-Phenotype (%) (U2OS; [4]): 50% and 34%
